The nature of series [1]: Cytotoxicity against human TZM-bl cells at 10 uM after 48 hrs by MTT assay. It counts as cell-based. For orientation: Formazan colour is commonly taken as a measure of viable cells.
The subject of series [2] is Human immunodeficiency virus. In words: Antiviral activity against HIV infected in human TZM-bl cells at 10 uM after 48 hrs by measuring luciferase activity by luminometer analysis. It is filed as functional. The note with it: Human immunodeficiency virus 1, TZM-bl. A digest of the protocol: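 TZM-bl cells seeded at 10⁴ cells/well; samples (from DMSO stocks) added next day, then pseudotyped HIV; final DMSO 2%. Incubated 48 h at 37 °C in humidified CO₂. Steady-glow luciferase substrate added, lysis 20 min in dark, luminescence read. AZT and MK-0518 as positive controls; expressed as percent inhibition.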

In series [3] the test system is Tobacco mosaic virus. In words: In vitro antiviral activity against TMV at 500 ug/ml. It counts as functional.
The test system of series [4] is Tobacco mosaic virus. In words: In vivo antiviral activity against TMV assessed as inactivation effect at 500 ug/ml. It is filed as functional.
In series [5] the test system is Tobacco mosaic virus. In words: In vivo antiviral activity against TMV assessed as curative effect at 500 ug/ml. It is filed as functional.
The subject of series [6] is Tobacco mosaic virus. In words: In vivo antiviral activity against TMV assessed as protection effect at 500 ug/ml. It counts as functional.

The structures appear in SMILES notation.

Usually inhibition stands for the drop in the measured response relative to a control, in per cent. Regarding `O=C(NCc1ccc(F)cc1)c1c(C(F)(F)F)nn(-c2ccccc2)c(=O)c1O`, the Activity result is “Non-toxic” in series [1], 36.7% in the series with Tobacco mosaic virus [4], 30.2% in the series with Tobacco mosaic virus [5] and 32.6% in the series with Tobacco mosaic virus [6]. For the same compound, the inhibition at 10 µM in series [2] was determined as 27.9%. The inhibition at 500 µg/mL with Tobacco mosaic virus [3] was 38.5%.
`O=C(NCc1ccc(F)cc1)c1c(C(F)(F)F)nn(CC2CCCO2)c(=O)c1O` (configuration not stated): the Activity result was “Non-toxic” in series [1], 13.2% in the series with Tobacco mosaic virus [4], 0% with Tobacco mosaic virus [5] and 0% with Tobacco mosaic virus [6]. The inhibition at 10 µM in series [2] is -3.02%. Besides, the inhibition at 500 µg/mL in the series with Tobacco mosaic virus [3] was 0%.
